The values that follow come from ChEMBL document CHEMBL1148262, “Stability studies of C-4',6' acetal benzylmaltosides synthesized as inhibitors of smooth muscle cell proliferation” (Bioorg Med Chem Lett, 2004).

The structures appear in SMILES notation. pIC50: −log10 of the molar value.

Data set [1] can be described thus: Stability of compound determined in medium mimicking stomach as percent remaining at 18-20 hr at a pH of 1. It counts as ADME. The settings on record: pH 1.
Data set [2] in a line: Half-life of compound at a pH of 1 was determined. As to conditions: pH 1. The data set is classed as ADME.
The nature of data set [3]: Half-life of compound at a pH of 1.4 was determined. The data set is classed as ADME. The settings on record: pH 1.4.
Data set [4] in a line: Half-life of compound at a pH of 1.9 was determined. As to conditions: pH 1.9. It counts as ADME.
Data set [5] can be described thus: Half-life of compound at a pH of 2.5 was determined. It counts as ADME. As to conditions: pH 2.5.
Data set [6] can be described thus: Half-life of compound at a pH of 3 was determined. The data set is classed as ADME. The settings on record: pH 3.
Data set [7] is described as follows: Half-life of compound at a pH of 3.5 was determined. It counts as ADME. The settings on record: pH 3.5.
A short description of data set [8]: Half-life of compound at a pH of 4 was determined. The data set is classed as ADME. As to conditions: pH 4.
Data set [9] in a line: Half-life of compound at a pH of 4.5 was determined. It counts as ADME. The settings on record: pH 4.5.
The subject of a further data set is HASMC. In words: Concentration inducing 50% inhibition of Human aortic smooth muscle cell (HASMC) proliferation. The data set is classed as functional, cell-based. In a few lines:
(§1)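 HASMC or HAEC from passage 3–6, grown to 70–80% confluence in 24-well plates, then held 24–48 h without serum or growth factors to make them quiescent. Restimulated with serum or growth factor for 24 h with 0.5 µCi/mL ³H-thymidine. Compounds were added from 50% ethanol stock at 1–100 µM. TCA-precipitable counts were measured in triplicate, as percent of stimulated control, and IC50 was derived.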

A short description of data set [10]: Percent degradation of compound at a pH of 1 over a 18 hr period. The settings on record: pH 1; read-out: Degradation. It counts as ADME.
Data set [11] in a line: Concentration inducing 50% inhibition of human aortic endothelial cell (HAEC) proliferation. The data set is classed as functional, cell-based. In a few lines:
as §1

The next data set concerns Rattus norvegicus. Nature of the data set: In vivo percent reduction in intimal thickening rat balloon injury model at a dose of 100 mg/kg; Range is 18-39 %. It counts as functional.

On to `CC(=O)Nc1cc(CO[C@@H]2O[C@@H](COC(=O)c3ccccc3)[C@H](O[C@H]3OC4CO[C@@H](Cc5ccccc5)OC4[C@H](O)[C@@H]3O)[C@H](O)[C@@H]2O)ccc1Cl` (stereo not given in full), for which the Remaining in data set [1] is reported as 94%. The half-life in data set [2], in [3], in data set [4], in data set [5], in [6] and in data set [7] was greater than 20 h each time. The half-life in data set [8] and in data set [9] was greater than 20 h in each case. The same compound showed a negative-log IC50 (pIC50) in the data set on HASMC of 7.46.
With `CC(=O)Nc1cc(CO[C@@H]2O[C@@H](COC(=O)c3ccccc3)[C@H](O[C@H]3OC4CO[C@@H](C)OC4[C@H](O)[C@@H]3O)[C@H](O)[C@@H]2O)ccc1Cl` (stereo not given in full), in [10], the degraded at 18 h worked out at 32%. In data set [1], this compound had a Remaining of 68%. Also, the half-life in data set [2], in [3], in data set [4], in data set [5], in [6] and in [7] was greater than 20 h in each case. The half-life in data set [8] and in data set [9] was greater than 20 h in each case. Further, the pIC50 in data set [11] is 6.59; in the data set with HASMC, 6.99.
`CC(=O)Nc1cc(CO[C@@H]2O[C@@H](COC(=O)c3ccccc3)[C@H](O[C@H]3OC4CO[C@@H](C(C)C)OC4[C@H](O)[C@@H]3O)[C@H](O)[C@@H]2O)ccc1Cl` (stereo not given in full): the Remaining in [1] was 53%. Moreover, the half-life in data set [2], in [3], in [4], in data set [5], in data set [6] and in [7] was greater than 20 h each time. The half-life in data set [8] and in data set [9] was greater than 20 h in each case. This compound also had a negative logarithm of the IC50 (pIC50) with HASMC of 8.52.
Take `CC[C@@H]1OCC2O[C@H](O[C@@H]3[C@H](O)[C@H](O)[C@H](OCc4ccc(Cl)c(NC(C)=O)c4)O[C@H]3COC(=O)c3ccccc3)[C@@H](O)[C@@H](O)C2O1` (stereo not given in full): the Remaining in data set [1] is listed as 52%. Further, the half-life in [2], in data set [3], in data set [4], in data set [5], in data set [6] and in data set [7] was greater than 20 h in each case. Moreover, the half-life in [8] and in data set [9] was greater than 20 h throughout. Also, the values for the pIC50 (in data set [11]; in the data set on HASMC) were 6.63 and 7.43, respectively.
Consider `CC(=O)Nc1cc(CO[C@@H]2O[C@@H](COC(=O)c3ccccc3)[C@H](O[C@H]3OC4CO[C@@H](c5ccc([N+](=O)[O-])cc5)OC4[C@H](O)[C@@H]3O)[C@H](O)[C@@H]2O)ccc1Cl` (stereo not given in full), for which the pIC50 in data set [11] is 6.43; in the data set with HASMC it was 8.52.
Regarding `CC(=O)Nc1cc(CO[C@@H]2O[C@@H](COC(=O)c3ccccc3)[C@H](O[C@H]3OC4CO[C@@H](c5ccncc5)OC4[C@H](O)[C@@H]3O)[C@H](O)[C@@H]2O)ccc1Cl` (stereo not given in full), the Remaining in data set [1] is recorded as 97%. In addition, the half-life in data set [2], in data set [3], in data set [4], in data set [5], in [6] and in data set [7] was greater than 20 h throughout. The half-life in data set [8] and in data set [9] was greater than 20 h in each case. This compound had a pIC50 in the data set on HASMC of 8.52.
`CC(=O)Nc1cc(CO[C@@H]2O[C@@H](COC(=O)c3ccccc3)[C@H](O[C@H]3O[C@@H](CO)[C@@H](O)[C@H](O)[C@@H]3O)[C@H](O)[C@@H]2O)ccc1Cl` showed a pIC50 with HASMC of 4.46.
Take `CC(=O)Nc1cc(CO[C@@H]2O[C@@H](COC(=O)c3ccccc3)[C@H](O[C@H]3OC4CO[C@@H](c5ccc(Cl)cc5)OC4[C@H](O)[C@@H]3O)[C@H](O)[C@@H]2O)ccc1Cl` (stereo not given in full): in data set [1], the Remaining is 0%. Also, the half-life in [2] is 1.7 h; in data set [3], 4 h; in data set [4], 13.3 h; in data set [5], greater than 20 h; in [6], greater than 20 h; in [7], greater than 20 h. Further, the half-life in data set [8] and in [9] was greater than 20 h throughout. Moreover, the figures for the negative-log IC50 (pIC50) (in data set [11]; in the data set on HASMC) were 6.49 and 7.64, respectively.
As to `CC(=O)Nc1cc(CO[C@@H]2O[C@@H](COC(=O)c3ccccc3)[C@H](O[C@H]3OC4CO[C@@H](c5ccccc5)OC4[C@H](O)[C@@H]3O)[C@H](O)[C@@H]2O)ccc1Cl` (stereo not given in full), the degraded at 18 h in [10] is 100%. For the same compound, the Remaining in [1] is recorded as 0%. The half-life in [2] is 1.9 h; in data set [3] it was 2.3 h; in data set [4], 4.2 h; in [5] it was 13 h; in [6] it was greater than 20 h; in data set [7], greater than 20 h. Further, the half-life in data set [8] and in data set [9] was greater than 20 h in each case. The figures for the pIC50 (in data set [11]; in the data set with HASMC) were 6.03 and 7.70, respectively. Moreover, the Reduction with Rattus norvegicus came out at 39%.

As a reminder, the half-life is the time in which the quantity being followed falls by half. Higher therefore signals slow loss. As a reminder, the pIC50 is the IC50 on a negative log10 scale, so that one unit is a factor of ten. Low readings indicate a large IC50, high ones a small IC50.
